Shown are actives, neighbours in structure and some others; about 1.7% of the full set was active somewhere.
TPT1 inhibitor: C. albicans TPT1 enzyme inhibition. AID 1962. inhibition, % at 5 µM. 300,000 compounds, 0.81% hits. recombinant caTPT1, FP RNA substrate dephosphorylation;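 active = inhibition above the mean of all tested compounds plus 3 SD, set per screening campaign, cut at about 24% in these data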;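 note: plate controls were DMSO alone for no effect and ferristatin control at 100 nM for full effect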
Rpn11 block: Rpn11 (human) deubiquitinase inhibition. O00487. human 26S proteasome, Ub4-pepOG fluorescence polarization; 20S core pre-blocked with epoxomicin. calls only at 20 µM. 360,000 compounds, 0.59% hits. AID 588493;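 active = inhibition at 20 µM, scaled to each plate's controls, above about 33%, limit read from the data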
CSN inh: blocks human CSN-mediated cullin deneddylation; Q92905; Purified CSN, SCF-Nedd8-OG deneddylation, fluorescence polarization; inhibition, % at 12.5 µM; 360,000 compounds, 0.38% hits;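 active = pattern-corrected inhibition above about 35%, with an unprinted fluorescence ratio check between 0.5 and 1.5, limit read from the data, passing the limit was not always enough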;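 note: 0% = enzyme with substrate and 100% = substrate without enzyme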
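assay system = purified human Csn5 enzyme expressed in HEK293T cells | amount = 0.24 nM enzyme | buffer or medium = Tris/NaCl/DTT buffer, pH 7.5 | reagent = 10 nM SCFSkp2-Nedd8OG | compound = one concentration, 12.5 µM, 0.25% DMSO | times = 90 min reaction at room temperature | signal = FP | read-out basis = % inhibition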
IDE act: activators of human insulin-degrading enzyme in cells; 340,000 compounds, 0.073% hits; HEK cells, FAbeta-B cleavage, fluorescence polarization; 0% vehicle, 100% cell-free pure enzyme wells; AID 493087; P14735; activation, % at 5.96 µM;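 active = activation above the mean of all tested compounds plus 3 SD, set per screening campaign, cut at about 17% in these data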
IDE inh: cellular human IDE inhibition; P14735; HEK cells, FAbetaB cleavage, fluorescence polarization; inhibition, % at 5.59 µM; 320,000 compounds, 0.41% hits;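 active = percent inhibition above the average of all tested compounds plus 3 SD, set per screening campaign, cut at about 16% in these data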;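 note: IDE supplied by intact live HEK cells; FP after avidin binding of uncleaved biotin substrate so inhibition keeps polarization high; 0% = DMSO wells and 100% = 60 µM reference IDE inhibitor Ii1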
HNF4A DNA FP: change in binding of human HNF4 alpha to DNA. P41235. activity change, % at 10 µM. HNF4a-FITC DNA binding, fluorescence polarization, 1 h. 360,000 compounds, 0.3% hits. AID 1224865; in the data active = activity change above about 30%, passing the limit was not always enough
Target sequence (P41235 whole entry, looked up): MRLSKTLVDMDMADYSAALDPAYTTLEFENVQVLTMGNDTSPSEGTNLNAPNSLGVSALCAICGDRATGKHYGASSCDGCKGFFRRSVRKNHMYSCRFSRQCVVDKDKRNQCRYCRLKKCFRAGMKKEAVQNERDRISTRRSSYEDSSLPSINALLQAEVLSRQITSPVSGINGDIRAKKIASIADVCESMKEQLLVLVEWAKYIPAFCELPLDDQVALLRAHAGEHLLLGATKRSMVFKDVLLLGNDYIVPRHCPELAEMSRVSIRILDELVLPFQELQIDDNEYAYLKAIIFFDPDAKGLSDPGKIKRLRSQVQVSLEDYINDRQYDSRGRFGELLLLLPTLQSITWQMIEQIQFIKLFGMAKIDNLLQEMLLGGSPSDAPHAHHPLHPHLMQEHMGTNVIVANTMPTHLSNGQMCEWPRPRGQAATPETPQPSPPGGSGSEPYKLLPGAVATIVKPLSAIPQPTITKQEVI
IDE cell inh cf: cellular human IDE inhibition, confirmation; inhibition, % at 5.59 µM; shares compounds with IDE inh; HEK cells, FAbetaB cleavage, fluorescence polarization; 1,200 compounds, 51% hits;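 active = mean inhibition across triplicate wells above the cutoff set by the earlier primary insulin-degrading enzyme screen, cut at about 16% in these data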;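 note: 0% = DMSO wells and 100% = 60 µM reference IDE inhibitor Ii1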
HEK293 tox: counter-screen for IDE inhibitors: cytotoxicity in HEK cells; inhibition, % at 5.59 µM; 1,200 compounds, 28% hits; HEK293 cytotoxicity, ATP luminescence; shares compounds with IDE inh; AID 449730; in the data active = inhibition above about 22%;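 note: 0% = vehicle wells and 100% = reference cytotoxic drug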
IDE FP artifact: fluorescence interference counter-screen for IDE inhibitors. shares compounds with IDE inh. FP counterscreen for fluorescent artifacts, IDE probe project. IC50, µM. 30 tested, under 10 active. AID 588718; call rule not given here
* = called active by the depositor; i = inactive; . = no result given; ! = not active in a repeat.

SMILES | TPT1 inhibitor | Rpn11 block | CSN inh | IDE act | IDE inh | HNF4A DNA FP | IDE cell inh cf | HEK293 tox | others
Cc1nc(SCc2nc3ccc(Cl)cc3[nH]2)c2oc3ccccc3c2n1 | . | i | 2 | 0 | -2 | 6 | . | .
C=CCn1c(COc2cccc(C)c2C)nnc1SCC(=O)N1CCN(c2ccccc2)CC1 | 2 | i | -2 | -17 | 27* | 1 | -1 | 38*
O=C(O)c1cc(-c2ccccc2)nc2nc(N3CCCCC3)sc12 | -3 | . | . | . | -4 | . | . | .
CCOC(=O)c1cc(NC(=O)c2ccc(C)cc2)c(=O)oc1C(F)(F)F | -4 | i | 5 | 4 | -1 | 0 | . | .
CC(Sc1nnc(-c2cccnc2)n1-c1ccccc1F)C(=O)N1CCCc2ccccc21 (configuration not stated) | 0 | . | . | . | 22* | . | 16* | 8 | IDE FP artifact=>55
O=C(C1=C[C@H](c2coc3ccccc3c2=O)C[C@H](OCCCCO)O1)N1CCN(Cc2ccc3c(c2)OCO3)CC1 | -4 | i | 4 | -6 | 17* | 5 | 2 | 17
N#Cc1c2c(c[nH]c1=O)CCN2Cc1ccccc1 | 5 | i | -5 | -26 | 16* | 0 | 15 | 4
Cc1cccc2cc3c(N)c(C(=O)N4CCOCC4)sc3nc12 | 1 | i | 1 | -2 | -1 | 2 | . | .
O=C(Nc1cc(C(F)(F)F)cc(C(F)(F)F)c1)c1csc(-c2ccncc2)n1 | . | . | . | . | . | . | . | . | IDE FP artifact=>55
CCC(=O)Nc1cc(C(=O)O)ccc1Sc1ccccc1 | -2 | i | 6 | 1 | -3 | 2 | . | .
CCCn1c(N)c(N(CCOC)C(=O)COC(=O)CSc2cc(C)c3ccccc3n2)c(=O)[nH]c1=O | 2 | i | 5 | 7 | 0 | -3 | . | .
COc1cc(NC(=S)NC(C)=O)ccc1NC(=O)C(C)C | 2 | i | -1 | 3 | -1 | -1 | . | .
Cc1cc(C)c2c(N)c(C(=O)N/N=C/c3cccnc3)sc2n1 | 15 | i | 7 | . | 1 | -1 | . | .
CN(C)c1ccc(/C=N/N(CCO)C2=NS(=O)(=O)c3ccccc32)cc1 | -2 | . | -73 | -33 | 12 | 131 | . | .
O=C(Nc1cccc(C(F)(F)F)c1)c1csc(-c2cccc(C(F)(F)F)c2)n1 | . | . | . | . | . | . | . | . | IDE FP artifact=>55
CC1CCCN(c2c([N+](=O)[O-])cc(C(=O)O)cc2[N+](=O)[O-])C1 (configuration not stated) | -2 | i | -1 | 2 | 1 | 3 | . | .
COc1cc(N=c2ssnc2Cl)c(OC)cc1Cl | -4 | i | -5 | -19 | 18*! | 1 | 12 | 34*
CCCCCCNC(=O)N[C@H](C(=O)NCCC[C@H]1CN2C(=NC[C@H]2C)N1CCC(c1ccccc1)c1ccccc1)C(C)O (some centres not stated) | -2 | . | . | -17 | 16* | . | 5 | 38*
Cn1c(=O)c(C(=O)CN2CCCc3ccccc32)c(N)n(Cc2ccccc2)c1=O | 24 | i | 1 | 0 | 31* | 6 | 17* | 22 | IDE FP artifact=>55
CC(=O)N1CC[n+]2c(-c3ccc(Cl)cc3)csc21 | 1 | i | -2 | -14 | 22* | 0 | 2 | 14
Cc1cc2nc(-c3ccc(SCC(=O)Nc4ccc(S(=O)(=O)N5CCCC5)cc4)nc3)[nH]c2cc1C | 9 | . | 14 | -4 | 17* | 33 | 4 | 20
COc1ccc(C(=O)NC(=S)N2CCCCC2)cc1 | 3 | i | -3 | 0 | 1 | 0 | . | .
CCOC(=O)c1ccc(NC(=S)NCCCn2ccnc2)cc1 | 0 | i | -6 | 2 | 1 | 2 | . | .
O=C(Nc1cccc(-n2cnnn2)c1)c1cccc(Cl)c1 | -3 | i | 1 | -11 | 18* | 11 | 12 | 13
O=C(Nn1c(O)c(C=C2N=c3ccccc3=N2)sc1=S)c1ccccc1 | 7 | i | 3 | -15 | 20* | 4 | 15 | 6

Screens as filed in PubChem BioAssay.
